Laboratory results reported in ChEMBL document CHEMBL1129296, “Cardioselective antiischemic ATP-sensitive potassium channel openers. 4. Structure-activity studies on benzopyranylcyanoguanidines: replacement of the benzopyran portion” (J Med Chem, 1996).

Legend:
Type in all cases: functional
[1] = species: Rattus norvegicus; experiment: Antiischemic potency was determined at 10 uM for increase in time to contracture by 25% in globally ischemic rat hearts.
[2] = species: Rattus norvegicus; experiment: Vasorelaxant potency was determined for inhibition of methoxamine contracted rat aorta.
In short: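 Vasorelaxation was measured in rat aorta precontracted with methoxamine. IC50 is the concentration giving relaxation of the contraction.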

[3] = Ratio between Antiischemic potency to Vasorelaxant potency
In short: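 Cardioselectivity was taken as the ratio of two values. The first is the EC25 for a 25% increase in time to contracture, in globally ischemic isolated perfused rat hearts. The second is the IC50 for relaxation of methoxamine-contracted rat aorta.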

[4] = species: Rattus norvegicus; experiment: Antiischemic potency was determined for increase in time to contracture by 25% in globally ischemic rat hearts.
In short: (§1)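 Isolated rat hearts were perfused, then subjected to total global ischemia. Contracture onset was taken as the time for end diastolic pressure to rise 5 mmHg above baseline. EC25 is the concentration that raises time to contracture by 25%.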

[5] = species: Rattus norvegicus; experiment: Antiischemic potency for increase in time to contracture by 25% in globally ischemic rat hearts.; in short: as §1

IC50 [2] | Compound | Increase in time to contracture [1] | Ratio [3] | EC25 [4] | Inhibition [5]
12.4 µM | CC(C)(C)c1ccc(C#N)cc1NC(=O)Nc1cncnc1 | 2% |  |  | 
1.6 µM | CC(C)(C)c1ccc(C#N)cc1NC(=O)Nc1ccc(Cl)nc1 |  | 12 | 19.2 µM | 
1.7 µM | CC(C)(C)c1ccc(C#N)cc1NC(=O)Nc1ccccc1 |  | 19.9 | 33.8 µM | 
1.5 µM | CC1(C)CN(C(=O)Nc2cccnc2)c2cc(C#N)ccc21 |  | 18.8 | 28.3 µM | 
25.7 µM | CC(C)(C)c1ccc(C#N)cc1NC(=O)Nc1cccnc1 | 25% | 1.2 | 29.7 µM | 
15.3 µM | CC(C)(C)c1ccc(C#N)cc1NC(=O)Nc1cnccn1 |  | 0.77 | 11.9 µM | 
22.8 µM | N#Cc1ccc(-c2ccccc2)c(NC(=O)Nc2cccnc2)c1 |  |  | 12 µM | 
6.7 µM | CC1(C)CCN(C(=O)Nc2ccccc2)c2cc(C#N)ccc21 |  | 3.9 | 26 µM | 
1.3 µM | CC1(C)CC(NC(=O)Nc2ccccc2)c2cc(C#N)ccc21 (centres undefined) |  | 7.2 | 9.4 µM | 
1.4 µM | CC1(C)Oc2ccc(C#N)cc2[C@@H](/N=C(\NC#N)Nc2ccccc2)[C@@H]1O |  | 7.9 | 11 µM | 
1 µM | N#Cc1ccc(Oc2ccccc2)c(NC(=O)Nc2cccnc2)c1 |  |  | 2 µM | 
> 100 µM | Cc1ccc(S(=O)(=O)Nc2ccc(C#N)cc2NC(=O)Nc2cccnc2)cc1 |  |  |  | 0%
7.8 µM | CC(C)(C)c1ccc(C#N)cc1NC(=O)Nc1ccncc1 | 14% |  |  | 
25.7 µM | CC(C)(C)c1ccc(C#N)cc1NC(=O)Nc1ccccn1 | 25% |  |  | 
1.2 µM | CC(C)(C)c1ccc(C#N)cc1/N=C(/NC#N)Nc1cccnc1 | 16% |  |  | 
